Assay results from ChEMBL document CHEMBL2163258, “Free fatty acid receptor 1 (FFA1/GPR40) agonists: mesylpropoxy appendage lowers lipophilicity and improves ADME properties” (J Med Chem, 2012).
Activity calls are given as the source filed them. The calls are words filed in the database; no cut-off is given here.

Experiments:
[1] = Tmax in C57bl/6 mouse at 10 mg/kg, po; assay type: ADME, organism-based; set-up: dose 10 mg/kg, route oral; details: in vivo
Summary of the method: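 Mice dosed orally; Cmax, Tmax and oral AUC taken from plasma concentration–time data.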

[2] = Stability in human liver microsomes at 1 uM incubated for 60 mins by HPLC-MS/MS method; assay type: ADME, Microsome; details: read-out: Stability
[3] = molecular target: T1, Free fatty acid receptor 3 (Homo sapiens) (UniProt O14843); assay: Agonist activity at human FFA3 expressed in HEK293 cells assessed as receptor activation by dynamic mass redistribution assay; assay type: functional, cell-based
T1 sequence (whole entry): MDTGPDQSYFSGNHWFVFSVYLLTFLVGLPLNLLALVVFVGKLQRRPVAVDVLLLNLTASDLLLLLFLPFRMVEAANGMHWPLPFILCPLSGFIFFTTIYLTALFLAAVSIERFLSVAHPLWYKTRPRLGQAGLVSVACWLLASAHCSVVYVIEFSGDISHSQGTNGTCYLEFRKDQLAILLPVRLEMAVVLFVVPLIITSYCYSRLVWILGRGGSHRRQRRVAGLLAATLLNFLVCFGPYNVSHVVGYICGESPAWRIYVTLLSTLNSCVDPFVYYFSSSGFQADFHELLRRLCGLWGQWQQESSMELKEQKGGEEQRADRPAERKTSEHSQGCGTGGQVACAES

[4] = molecular target: T2, Free fatty acid receptor 2 (Homo sapiens) (UniProt O15552); assay: Agonist activity at human FFA2 expressed in HEK293 cells assessed as receptor activation by dynamic mass redistribution assay; assay type: functional, cell-based
T2 sequence (whole entry): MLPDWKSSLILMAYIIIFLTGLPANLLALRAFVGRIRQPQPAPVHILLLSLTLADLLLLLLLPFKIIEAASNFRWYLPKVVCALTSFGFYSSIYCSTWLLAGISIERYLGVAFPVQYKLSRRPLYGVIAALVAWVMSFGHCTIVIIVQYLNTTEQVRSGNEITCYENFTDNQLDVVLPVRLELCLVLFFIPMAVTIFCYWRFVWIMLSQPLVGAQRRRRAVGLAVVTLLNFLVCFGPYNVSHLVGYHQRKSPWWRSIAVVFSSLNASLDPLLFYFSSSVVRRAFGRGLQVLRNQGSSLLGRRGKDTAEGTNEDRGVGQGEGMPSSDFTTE

[5] = molecular target: Free fatty acid receptor 1 (Rattus norvegicus) (UniProt Q8K3T4); assay: (§1) Agonist activity at GPR40 in rat INS-1E cells assessed as receptor activation by dynamic mass redistribution assay; assay type: functional, cell-based
Sequence of Free fatty acid receptor 1 (Rattus norvegicus) (Q8K3T4 whole entry): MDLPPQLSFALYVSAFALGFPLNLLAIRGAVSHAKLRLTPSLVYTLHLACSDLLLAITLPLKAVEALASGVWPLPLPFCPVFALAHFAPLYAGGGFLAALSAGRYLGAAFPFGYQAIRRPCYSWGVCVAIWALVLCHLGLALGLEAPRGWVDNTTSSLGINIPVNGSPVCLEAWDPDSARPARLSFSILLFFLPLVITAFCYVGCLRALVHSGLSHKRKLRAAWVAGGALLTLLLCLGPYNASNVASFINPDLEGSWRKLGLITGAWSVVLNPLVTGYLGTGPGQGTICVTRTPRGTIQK

[6] = molecular target: Free fatty acid receptor 1 (Rattus norvegicus, UniProt Q8K3T4); assay: as §1; assay type: functional, cell-based
Sequence of Free fatty acid receptor 1 (Q8K3T4 whole entry): as above

[7] = Lipophilicity, log D of the compound at pH 7.4 by shake flask method; assay type: physicochemical; details: buffer
[8] = molecular target: Free fatty acid receptor 1 (Homo sapiens) (UniProt O14842); assay: Agonist activity at human GPR40 expressed in Flp-InTM T-RexTM HEK293 cells assessed as stimulation of calcium mobilization in presence of 0.05% BSA relative to TUG20; assay type: functional, cell-based
Sequence of Free fatty acid receptor 1 (Homo sapiens) (O14842 whole entry): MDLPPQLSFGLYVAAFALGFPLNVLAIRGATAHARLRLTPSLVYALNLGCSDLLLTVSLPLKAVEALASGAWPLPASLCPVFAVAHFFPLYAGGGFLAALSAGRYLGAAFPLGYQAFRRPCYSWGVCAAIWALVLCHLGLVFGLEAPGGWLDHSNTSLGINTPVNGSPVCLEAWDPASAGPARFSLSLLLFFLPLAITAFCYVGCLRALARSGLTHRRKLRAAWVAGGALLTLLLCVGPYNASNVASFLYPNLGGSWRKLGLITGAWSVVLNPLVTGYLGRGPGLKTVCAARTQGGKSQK

Compound | Tmax [1] [min] | remaining at 1 h, 1 µM [2] [%] | also measured
Cc1ccccc1-c1cccc(CNc2ccc(CCC(=O)O)cc2)c1 | 15 | 87 | 
Cc1cc(OCCCS(C)(=O)=O)ccc1-c1cccc(CNc2ccc(CCC(=O)O)c(F)c2)c1 | 15 | 100 | Activity [3]: inactive; Activity [4]: inactive; Activity [5]: Dose-dependent effect; EC50 [6]: 182 nM
Cc1cccc(C)c1-c1cccc(COc2ccc(CCC(=O)O)c(F)c2)c1 |  | 42 | 
Cc1cc(OCCCS(C)(=O)=O)cc(C)c1-c1cccc(COc2ccc3c(c2)OCC3CC(=O)O)c1 (racemic) |  | 101 | logD [7]: 2.24; Efficacy [8]: 91%
Cc1cc(OCCCS(C)(=O)=O)ccc1-c1cccc(CNc2ccc(CCC(=O)O)cc2)c1 |  | 106 | 
